Legend:
[1] = molecular target: T1, OXR1 (Homo sapiens, UniProt Q8N573); experiment: OXR1 degradation assay using western blot; assay type: cell-based; details: 5 µM, 24 h, WI-38 IR-SCs and NCs
T1 sequence (Q8N573 1-874): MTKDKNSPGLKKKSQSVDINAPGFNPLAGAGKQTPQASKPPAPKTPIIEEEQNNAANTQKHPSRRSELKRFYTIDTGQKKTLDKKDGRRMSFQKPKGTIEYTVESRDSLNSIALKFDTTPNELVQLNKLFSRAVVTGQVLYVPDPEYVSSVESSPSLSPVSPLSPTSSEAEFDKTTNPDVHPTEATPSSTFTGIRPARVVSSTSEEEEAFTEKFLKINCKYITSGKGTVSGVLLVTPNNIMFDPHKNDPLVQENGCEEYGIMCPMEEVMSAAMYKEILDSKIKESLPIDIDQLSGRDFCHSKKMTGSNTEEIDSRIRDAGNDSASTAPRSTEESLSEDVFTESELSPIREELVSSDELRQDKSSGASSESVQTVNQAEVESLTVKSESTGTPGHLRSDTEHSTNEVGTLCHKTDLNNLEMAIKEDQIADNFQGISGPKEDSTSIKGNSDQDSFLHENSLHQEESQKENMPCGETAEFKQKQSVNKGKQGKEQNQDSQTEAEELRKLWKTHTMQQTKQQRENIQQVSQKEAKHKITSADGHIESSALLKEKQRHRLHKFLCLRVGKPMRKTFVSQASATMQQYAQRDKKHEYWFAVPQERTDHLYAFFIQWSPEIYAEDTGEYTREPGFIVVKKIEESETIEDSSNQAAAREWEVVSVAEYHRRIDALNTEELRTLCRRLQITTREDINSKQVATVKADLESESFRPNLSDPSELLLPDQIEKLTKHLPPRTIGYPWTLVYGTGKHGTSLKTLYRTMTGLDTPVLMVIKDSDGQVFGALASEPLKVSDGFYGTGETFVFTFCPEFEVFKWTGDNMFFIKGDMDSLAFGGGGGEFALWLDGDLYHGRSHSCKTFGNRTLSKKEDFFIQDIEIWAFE
Method in brief: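 Low-passage (<25) WI-38 cells, plus senescent cells made by 15 Gy ¹³⁷Cs γ-irradiation (1.080 Gy/min). Both cultured at 37 °C, 5% CO2, then given 5 µM test compound or vehicle for 24 h. Lysed in RIPA with EDTA/EGTA and transferred to PVDF. Blocked with 5% nonfat milk/TBST. Probed overnight at 4 °C for OXR1 and β-actin, HRP secondaries, ECL/autoradiography. Quantified as mean ± SEM, n = 3.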

[2] = test system: WI-38 IR-SCs; experiment: Apoptosis assay, Annexin V / propidium iodide flow cytometry; assay type: cell-based, Human; details: QVD 10 µM with 49 1 µM, 48 h and 72 h
[3] = test system: mice; details: cited from earlier work
[4] = test system: ROS production in WI-38 IR-SCs; experiment: ROS assay with dihydrorhodamine 123, flow cytometry; assay type: cell-based, Human; details: […] treatment, DHR 123 30 min

| Compound | OXR1 levels (western blot) [1] | also measured |
| --- | --- | --- |
| C=C1CCN(C(=O)/C=C/c2cc(OC)c(OC)c(OC)c2)C1=O [Compound 48, (E)-3-Methylene-1-(3-(3,4,5-trimethoxyphenyl)acryloyl)pyrrolidin-2-one] | selectively reduced the levels of OXR1 in SCs |  |
| C=C1CCCCN(C(=O)/C=C/c2cc(OC)c(OC)c(OC)c2)C1=O [Compound 49, (E)-3-Methylene-1-(3-(3,4,5-trimethoxyphenyl)acryloyl)azepan-2-one] | selectively reduced the levels of OXR1 in SCs |  |
| CC(C)[C@H](NC(=O)c1ccc2ccccc2n1)C(=O)N[C@@H](CC(=O)O)C(=O)COc1c(F)cccc1F [QVD] |  | effect of pan-caspase inhibitor on 49-induced apoptosis and death [2]: significantly reduced apoptosis and partially rescued SCs from 49-induced death |
| COc1cc(/C=C/C(=O)N2CCC=CC2=O)cc(OC)c1OC [PL, piperlongumine] | abrogated the upregulation of OXR1 | maximum tolerated oral dose ([3]; mice, oral): > 1000 mg/kg; effective therapeutic dose for cancer ([3]; oral dosing): ≥ 2.4 mg/kg; ROS levels (DHR 123 fluorescence) [4]: moderate increase of the ROS levels |
| C=C1CCCN(C(=O)/C=C/c2cc(OC)c(OC)c(OC)c2)C1=O [Compound 47, (E)-3-Methylene-1-(3-(3,4,5-trimethoxyphenyl)acryloyl)piperidin-2-one] | selectively reduced the levels of OXR1 in SCs |  |

— article PMC6087492 (Bioorganic & medicinal chemistry, 2018)
